Screening data: PubChem, several laboratories
Cl transport mod: modulators of human KCC2 chloride dependent transport; Q9H2X9; KCC2 cells, thallium flux FluoZin-2 fluorescence; B-score of Tl+ flux slope (higher = more flux/activation; lower = inhibition) at 10 µM; 190,000 tested, 2.2% active; AID 1456;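 active = thallium flux slope and its plate-corrected score both differing from the plate sample mean at a set confidence after two filtering rounds, in either direction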;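 note: slope of fluorescence scaled to starting intensity during 10 to 20 s after thallium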
Target sequence (Q9H2X9 whole entry, looked up): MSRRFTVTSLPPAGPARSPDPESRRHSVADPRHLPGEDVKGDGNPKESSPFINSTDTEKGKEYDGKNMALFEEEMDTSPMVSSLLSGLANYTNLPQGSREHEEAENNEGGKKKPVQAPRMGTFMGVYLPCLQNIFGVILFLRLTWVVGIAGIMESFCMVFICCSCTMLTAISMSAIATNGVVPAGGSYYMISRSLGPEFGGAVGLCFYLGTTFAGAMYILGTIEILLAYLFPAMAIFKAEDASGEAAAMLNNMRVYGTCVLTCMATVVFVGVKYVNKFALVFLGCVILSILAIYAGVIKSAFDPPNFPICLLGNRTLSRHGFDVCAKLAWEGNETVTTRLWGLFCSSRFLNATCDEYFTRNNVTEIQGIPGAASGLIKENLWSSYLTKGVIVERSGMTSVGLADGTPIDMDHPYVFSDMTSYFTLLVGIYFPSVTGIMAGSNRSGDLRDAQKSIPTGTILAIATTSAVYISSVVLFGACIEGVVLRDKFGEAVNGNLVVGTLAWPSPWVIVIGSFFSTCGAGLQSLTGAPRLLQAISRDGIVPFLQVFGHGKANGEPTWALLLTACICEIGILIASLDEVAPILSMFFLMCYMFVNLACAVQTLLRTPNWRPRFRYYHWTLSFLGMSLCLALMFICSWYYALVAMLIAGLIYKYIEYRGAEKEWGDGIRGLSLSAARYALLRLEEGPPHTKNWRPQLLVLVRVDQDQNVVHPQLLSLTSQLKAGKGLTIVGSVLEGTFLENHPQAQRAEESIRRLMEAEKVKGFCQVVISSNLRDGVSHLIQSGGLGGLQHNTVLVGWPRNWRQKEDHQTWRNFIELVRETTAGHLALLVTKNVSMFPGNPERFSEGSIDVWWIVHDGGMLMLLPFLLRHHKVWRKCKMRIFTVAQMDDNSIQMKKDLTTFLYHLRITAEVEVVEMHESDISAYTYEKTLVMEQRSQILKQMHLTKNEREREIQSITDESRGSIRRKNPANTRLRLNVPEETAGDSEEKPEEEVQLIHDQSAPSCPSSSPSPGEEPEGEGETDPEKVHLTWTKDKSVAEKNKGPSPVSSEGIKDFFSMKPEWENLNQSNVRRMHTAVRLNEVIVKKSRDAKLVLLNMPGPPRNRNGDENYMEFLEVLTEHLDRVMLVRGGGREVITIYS
HSV augment: HSV replication enhancement | HSV replication augmentation in cells, fold increase | 220,000 tested, 0.005% active | maximum fold increase; in the data active = maximum fold increase above about 1.5; inconclusive = no clear call, values can overlap the other calls; tested in PC3 cells
STAT3 blocker: reduces IL-6 driven STAT3 reporter signal. U3A cells, IL-6 STAT3-luciferase reporter, luminescence; host cell line lacks STAT1. inhibition, % at 5.5 µM. 190,000 tested, 0.89% active;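 active = inhibition above the mean inhibition across all screened compounds plus 3 SD, cut at about 44% in these data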;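 note: 0% = DMSO only wells and 100% = 100 µM nifuroxazide control wells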
STAT1 act: increases IFN-gamma driven STAT1 reporter signal | NIH 3T3 STAT1-luciferase reporter, luminescence; 100% = IFN-gamma alone, no compound | activation (% of control), % at 5.5 µM | 200,000 tested, 2.6% active | AID 932;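 active = activation above the screen-wide mean activation plus 3 SD, cut at about 130% in these data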;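 note: raw ratio to IFN-gamma control signal so 100% means no change and 0% no light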
STAT1 inh: inhibitors of IFN-gamma induced STAT1 signaling. NIH 3T3 STAT1-luciferase reporter, luminescence. inhibition, % at 5.5 µM. 200,000 tested, 0.35% active;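 active = inhibition above a set limit, the mean inhibition across all tested compounds plus 3 SD, cut at about 34% in these data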;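 note: 0% = IFN-gamma with DMSO and 100% = IFN-gamma with 300 µM nifuroxazide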
STAT3 activator: activators of IL-6 induced STAT3 signaling; U3A cells, IL-6 STAT3-luciferase reporter, luminescence; 100% = signal with IL-6 EC80 alone; activation (% of control), % at 5.6 µM; 190,000 tested, 0.91% active; AID 871;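 active = activation above the screen-wide mean of compound activation plus 3 SD, cut at about 130% in these data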;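 note: 0% = background luminescence of wells with medium and substrate only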
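Material: human U3A cells carrying STAT3-luciferase construct. Measured by: reporter luminescence signal. Timing: compound 1 h, then IL-6 6 h at 37 °C.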
Active calls of the source: *; i = inactive; ? = inconclusive; / = not tested or not shown. This is a sample that favours compounds with a hit; in the whole collection about 5.5% have one here.

SMILES	Cl transport mod	HSV augment	STAT3 blocker	STAT1 act	STAT1 inh	STAT3 activator
CN1CCN(/N=C/c2ccc(Br)cc2)CC1	1.7	i	3	129*	-32	100
O=[N+]([O-])c1ccc2oc(C3CCCCC3)nc2c1	1.5	i	11	122	-26	94
Cc1cc(C(=O)N2CCN(c3ncccn3)CC2)nn1C	-0.44	i	/	/	/	/
CN(c1ccccc1C(=O)Nc1ccc(S(=O)(=O)N2CCCC2)cc1)S(C)(=O)=O	-0.17	i	-7	107	-8	106
C/C(=N\NC(=S)NCCc1ccccc1)c1ccc(C#N)cc1	0.51	i	14	103	-3	94
COC(=O)NCC(c1ccco1)N1CCN(c2ccccc2)CC1 (stereo unspecified)	0.49	i	11	98	1	99
O=C(Nc1cccc(S(=O)(=O)N2CCCCCC2)c1)c1ccc2ccccc2n1	0.21	i	-14	100	-1	108
Cc1ccc(Nc2nc(N)nc(CSc3nccn3C)n2)cc1	/	i	-5	146*	-50	108
Cc1cccc(NC(=O)Cn2nnc3ccccc32)c1	1.8	i	-7	130*	-36	112
CCn1c(CCNC(=O)c2ccc(OC)cc2)nnc1SCC(=O)Nc1ccccc1F	-0.027	i	7	107	-8	100
COC(=O)c1c(NC(=O)C2CCCCC2C(=O)O)sc2c1CCCCC2 (stereo unspecified)	-2	i	0	130*	-34	101
S=C1NC2(CCCCC2)NN1c1ccccc1	/	i	8	108	-11	98
Cc1ccc(F)c(NC(=O)c2ccc(Cn3cc(Cl)cn3)cc2)c1	-1.2	i	13	98	-1	93
C/C(=N\Nc1ccccn1)c1ccc(N2CCOCC2)cc1	-0.39	i	17	141*	-45	92
O=C(NCCNC(=O)c1ccco1)c1ccc(F)cc1	0.025	i	2	101	-2	104
O=C(CSCc1cccc(Cl)c1)N1CCN(Cc2ccc3c(c2)OCO3)CC1	/	i	26	98	2	82
COc1ccc(CCC(=O)N(C)CC(=O)Nc2cc(C)ccc2C)cc1	0.19	i	2	98	2	101
COc1ccccc1C(=O)NNC(=O)c1ccccc1F	-0.16	i	-42	138*	-43	133
c1ccc(-n2cnc3cc(NCc4ccco4)ccc32)cc1	-0.0057	i	-7	147*	-53	108
Cc1cc(/C=N/n2cnnc2)c(C)n1-c1ccc(OCc2ccc(Cl)cc2Cl)cc1	0.9	i	61*	64	40*	51
CCc1c(C)sc(NC(=O)C2CC2c2ccccc2)c1C(N)=O (stereo unspecified)	-2	i	-33	107	-8	134*
Nc1ccccc1SCc1cn2cccnc2n1	0.2	i	3	107	-8	105
NC(=O)c1c(NC(=O)c2cccnc2)sc2c1CCCC2	1.2	i	31	134*	-38	80
Cc1ccc(Nc2nc(N)c([N+](=O)[O-])c(NCc3ccco3)n2)cc1C	-0.53	i	-1	139*	-44	99
O=C(NCC1CCCO1)c1ccc2c(=O)n(Cc3ccco3)c(SCC(=O)N3CCCC3)nc2c1 (stereo unspecified)	-1.6	i	19	68	35*	93
SMILES	Cl transport mod	HSV augment	STAT3 blocker	STAT1 act	STAT1 inh	STAT3 activator
CSc1ccc(/C=C/C(=O)Nc2ccccc2)cc1	-0.66	i	79*	50	53*	37
CC1(C)Cc2c(sc3nc(-c4ccccc4)n(N)c(=O)c23)CO1	-0.048	i	22	115	-16	84
OC(COc1ccc2ccccc2c1Cl)CN1CCOCC1 (stereo unspecified)	/	i	2	134*	-38	102
O=c1[nH]cnc2scc(-c3ccc(Br)cc3)c12	/	i	27	113	-16	80
S=c1[nH]nc(COc2ccccc2)n1/N=C/c1ccncc1	-0.51	i	0	112	-14	104
O=C(NNC(=S)NC1CCCCC1)c1cccs1	-1	i	7	96	5	93
CC1CCN(c2ccccc2NC(=S)NC(=O)c2cccs2)CC1	9.5*	?	-2	102	-2	102
CC(=O)Nc1nonc1NC(=O)COc1ccccc1	-0.0027	i	-2	106	-7	107
CCCc1cc(=O)n2[nH]c(C(F)(F)F)nc2n1	/	i	-2	102	-2	107
CC(C)(C)C(=O)NNC(=O)c1cnccn1	-0.025	i	/	/	/	/
COC(=O)C1=C(C)NC(=S)N(C(C)=O)C1c1ccc(OC)c(OC)c1 (stereo unspecified)	0.55	i	-1	90	11	103
COc1ccc(CC(=O)OCc2nnc(-c3ccccc3)o2)cc1	0.0086	i	2	100	1	99
Cc1cc(C)nc(Sc2ncnc3sc4c(c23)CCC4)n1	7.6*	i	3	105	-4	99
Brc1c(-c2ccccc2)nc2n1Cc1ccccc1-2	0.0024	i	/	/	/	/
O=C(CC(=O)c1cc(Cl)ccc1O)c1ccccc1	10*	i	-4	131*	-34	108
CN1CCN(NC(=O)c2cc(S(=O)(=O)N3CCOCC3)c(Cl)cc2Cl)CC1	0.92	i	0	99	1	100
Cc1ccc(C(=O)NCC(=O)OCC(=O)NC2CCS(=O)(=O)C2)cc1C (stereo unspecified)	0.016	i	7	103	-4	96
Fc1ccc(-c2csc(N3CCSCC3)n2)cc1	-0.065	i	13	109	-9	90
Fc1ccccc1CSc1nnc(-c2cccs2)o1	/	i	-5	146*	-52	106
O=c1oc2ccccc2cc1-c1cn2cccnc2n1	/	i	33	140*	-44	77
O=S1(=O)C=C(Sc2nc3ccccc3s2)c2ccccc21	3.6	i	-33	95	7	134*
CC(Sc1nc2sc3c(c2c(=O)n1-c1ccccc1)CCCC3)C(=O)O (stereo unspecified)	0.015	i	/	/	/	/
Cc1ccc(NC(=O)COC(=O)C(NS(=O)(=O)c2ccc(Cl)cc2)C(C)O)cc1C (stereo unspecified)	-0.66	i	-5	107	-8	107
CN(C)c1nc(OCCOC(=O)COc2ccc(Cl)cc2Cl)nc(N(C)C)n1	-1.2	i	-4	110	-9	107
N#Cc1ccc(NC(=O)COC(=O)CCc2nc3ccccc3c(=O)[nH]2)cc1	/	i	/	/	/	/
Cc1ccccc1NC(=O)COC(=O)c1c[nH]c(=O)[nH]c1=O	1.2	i	9	105	-6	99
